Compound activity (PubChem BioAssay)
This is a sample that favours compounds with a hit; in the whole collection about 5.8% have one here.
Pf Dd2 growth – blocks growth of Plasmodium falciparum Dd2 parasites; P. falciparum Dd2 growth, SYBR Green, 72 h; active compounds read low; activity change, % at 10 µM; 94,000 tested, 2.3% active; AID 1159554; in the data active = activity change below about -80%; inconclusive = no clear call, values can overlap the other calls
IDH1 R132H inh – blocks human IDH1 R132H reductase activity. inhibition, % at 10 µM. 70,000 tested, 0.18% active. diaphorase/resazurin fluorescence, 60 min. O75874; in the data active = inhibition above about 34%; inconclusive = no clear call, values can overlap the other calls; inactive = below about 11%;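 note: 0% = DMSO and 100% = no enzyme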
Target sequence (O75874 whole entry R132H): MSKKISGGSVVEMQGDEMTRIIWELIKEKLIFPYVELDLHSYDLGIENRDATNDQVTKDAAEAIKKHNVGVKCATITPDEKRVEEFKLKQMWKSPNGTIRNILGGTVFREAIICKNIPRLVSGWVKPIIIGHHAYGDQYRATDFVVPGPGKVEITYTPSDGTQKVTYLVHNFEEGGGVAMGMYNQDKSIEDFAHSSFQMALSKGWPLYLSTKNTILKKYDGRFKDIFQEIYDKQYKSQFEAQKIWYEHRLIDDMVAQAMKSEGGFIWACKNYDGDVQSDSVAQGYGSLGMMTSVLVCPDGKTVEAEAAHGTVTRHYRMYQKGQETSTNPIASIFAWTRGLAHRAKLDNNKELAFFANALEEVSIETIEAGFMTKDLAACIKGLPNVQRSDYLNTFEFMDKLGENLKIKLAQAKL
GASC1 inh – KDM4C (human) demethylase inhibition; Q9H3R0; AID 720574; inhibition, % at 12.5 µM; GST-KDM4C 2-372, H3K9me3 peptide, LANCE TR-FRET; 96,000 tested, 0.15% active;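 active = mean replicate inhibition above about 25%, with at least 55% of replicates also reaching it, limit read from the data, passing the limit was not always enough; inconclusive = only one of those two conditions met; inactive = neither condition met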
Target sequence (Q9H3R0 2-372 limits assumed): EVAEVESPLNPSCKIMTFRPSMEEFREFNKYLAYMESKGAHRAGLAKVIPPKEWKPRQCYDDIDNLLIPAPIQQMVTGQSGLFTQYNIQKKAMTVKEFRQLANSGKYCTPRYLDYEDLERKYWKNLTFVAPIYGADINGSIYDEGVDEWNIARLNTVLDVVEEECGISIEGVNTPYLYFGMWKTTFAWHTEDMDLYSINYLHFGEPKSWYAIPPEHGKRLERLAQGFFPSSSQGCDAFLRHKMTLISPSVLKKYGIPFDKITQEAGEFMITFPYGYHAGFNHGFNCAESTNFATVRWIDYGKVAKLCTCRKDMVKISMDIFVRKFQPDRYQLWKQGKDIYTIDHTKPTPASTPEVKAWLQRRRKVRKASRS
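Compound: one test concentration per compound; Material: GST-GASC-1 enzyme fragment 2-372; Amount: GASC-1 enzyme at 10 nM final in reaction; Also added: H3K9me3 peptide substrate, Fe(II), 2-oxoglutarate; Technique: LANCE TR-FRET; Times: 30 min demethylation and 1 h detection at room temperature.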
T cruzi growth-1 – inhibitors of T. cruzi proliferation | T. cruzi beta-gal in NIH3T3, GalScreen luminescence, 90 h | inhibition, % at 8.34 µM | 77,000 tested, 5.9% active | AID 624255;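 active = mean inhibition above about 93%, with at least 55% of replicates each passing it, limit read from the data, passing the limit was not always enough; inconclusive = only one of those two conditions holds; inactive = neither condition holds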
T cruzi growth-2 – inhibitors of T. cruzi proliferation. inhibition, % at 8.35 µM. 5,600 tested, 72% active. shares compounds with T cruzi growth-1. T. cruzi beta-gal in NIH3T3, GalScreen luminescence, 90 h;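 active = mean replicate inhibition above about 95% and at least 55% of replicates individually reaching it, limit read from the data; inconclusive = only one of the two criteria is met; inactive = neither criterion is met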
T cruzi growth-3 – blocks T. cruzi growth in NIH3T3 host cells | shares compounds with T cruzi growth-1 | inhibition, % at 2.09 µM | T. cruzi beta-gal in NIH3T3, GalScreen luminescence, 90 h | 5,600 tested, 21% active;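 active = mean inhibition above about 95%, with at least 55% of replicates also reaching it, limit read from the data; inconclusive = meets just one of the two conditions; inactive = meets neither condition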;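 note: plate controls were neutral control median for no effect and positive control median for full effect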
NIH3T3 tox – kills mouse NIH/3T3 fibroblasts | shares compounds with T cruzi growth-1 | NIH/3T3 viability, CellTiter-Glo ATP luminescence, 90 h | cytotoxicity (signal decrease), % at 8.35 µM | 5,600 tested, 14% active;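 active = mean signal decrease across replicates above about 35% based on untreated-well scatter, with enough replicates individually passing, limit read from the data; inconclusive = no rule stated though some were filed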;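 note: 0% = median of neutral control wells and 100% = median of positive control wells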
NIH3T3 tox 2 – NIH/3T3 (mouse) viability loss; shares compounds with T cruzi growth-1; NIH/3T3 viability, CellTiter-Glo ATP luminescence, 90 h; inhibition, % at 24.9 µM; 5,600 tested, 56% active;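 active = mean loss of cell viability signal at or above a set limit, and enough replicates individually reaching it; inconclusive = meets only the mean limit or only the replicate share; inactive = meets neither condition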;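 note: 0% = median of neutral control wells and 100% = median of positive control wells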
* marks the source's active call; other numbers are inactive results; ? = inconclusive; / = no result shown.

SMILES | Pf Dd2 growth | IDH1 R132H inh | GASC1 inh | T cruzi growth-1 | T cruzi growth-2 | T cruzi growth-3 | NIH3T3 tox | NIH3T3 tox 2
O=S(=O)(c1cccs1)N1CCCCN2[C@@H](CO)[C@@H](c3ccc(C4=CCCCC4)cc3)[C@@H]2C1 | -63 | / | / | 76 | / | / | / | /
CCS(=O)(=O)N1CCCCN2[C@H](CO)[C@@H](c3ccc(-c4cccc(C#N)c4)cc3)[C@H]2C1 | -38 | / | -2 | 71 | / | / | / | /
C[C@@H]1CN([C@@H](C)CO)C(=O)c2cc(C3=CCCCC3)cnc2O[C@@H]1CN(C)Cc1ccccc1 | 13 | -1 | 0 | ? | 100* | 33 | -9 | 48*
COc1cccc(NC(=O)N(C)C[C@@H]2Oc3ncc(C#Cc4ccc(F)cc4)cc3C(=O)N([C@H](C)CO)C[C@@H]2C)c1 | -28 | / | -3 | 104* | 98* | 34 | 26 | 81*
CNC[C@H]1Oc2ccc(NC(=O)c3ccncc3)cc2C(=O)N([C@@H](C)CO)C[C@@H]1C | -4 | 2 | 0 | 15 | / | / | / | /
CO[C@@H]1CN(C)C(=O)c2cc(NC(=O)c3ccccc3F)ccc2OC[C@@H](C)N(C(=O)c2ccccc2F)C[C@H]1C | -8 | 0 | 1 | ? | 87 | 51 | -1 | 12
C[C@@H]1CN([C@@H](C)CO)C(=O)c2cc(-c3cccc(C#N)c3)cnc2O[C@H]1CN(C)C(=O)C1CC1 | -14 | / | -1 | 29 | / | / | / | /
COc1cccc(C(=O)Nc2ccc3c(c2)OC[C@H](C)N(CCc2ccccc2)C[C@@H](C)[C@@H](OC)CN(C)C3=O)c1 | -35 | 0 | -1 | 119* | 109* | 62 | 13 | -1
C[C@H](CO)N1C[C@H](C)[C@H](CN(C)S(=O)(=O)c2ccccc2F)Oc2ncc(C#Cc3ccccc3F)cc2C1=O | -34 | 0 | -3 | ? | 106* | 69 | 26 | 58*
O=C(NCc1ccc(F)cc1)[C@@H]1[C@@H](CO)[C@@H]2Cn3c(cccc3=O)[C@H]1N2Cc1ccncc1 | 1 | / | -2 | -7 | / | / | / | /
Cc1cc(C(=O)Nc2cccc3c2O[C@H](CN(C)S(=O)(=O)c2ccccc2)[C@H](C)CN([C@H](C)CO)C3=O)n(C)n1 | -33 | / | -3 | 3 | / | / | / | /
C[C@H](CO)N1C[C@H](C)[C@H](CN(C)S(=O)(=O)c2cn(C)cn2)Oc2c(NS(=O)(=O)c3cccs3)cccc2C1=O | 3 | / | 2 | 90 | / | / | / | /
C[C@@H]1CCCCO[C@H](CN(C)Cc2ccc(C(F)(F)F)cc2)[C@@H](C)CN([C@H](C)CO)C(=O)c2cc(NS(=O)(=O)c3cccs3)ccc2O1 | -6 | / | 0 | 23 | / | / | / | /
C[C@@H]1CN([C@@H](C)CO)C(=O)c2cc(NC(=O)Nc3ccc(C(F)(F)F)cc3)ccc2O[C@@H](C)CCCCO[C@H]1CN(C)S(=O)(=O)c1ccccc1 | -49 | / | 0 | 109* | 103* | 114* | 14 | 16
CCCC#Cc1ccc([C@H]2[C@H](C#N)N(S(=O)(=O)c3cccc(F)c3)[C@H]2CO)cc1 | -35 | / | 0 | 98* | 103* | 105* | 7 | 59*
C[C@H]1CN([C@@H](C)CO)C(=O)Cc2cc(NC(=O)Nc3ccccc3)ccc2O[C@@H]1CN(C)S(=O)(=O)c1cn(C)cn1 | 15 | -23 | -3 | 14 | / | / | / | /
COc1ccc(NC(=O)N(C)C[C@@H]2Oc3cc(C#CCC(C)C)ccc3S(=O)(=O)N([C@@H](C)CO)C[C@@H]2C)cc1 | -50 | 0 | -1 | 99* | 106* | 111* | -11 | 96*
C[C@@H]1CN([C@H](C)CO)C(=O)c2cc(NC(=O)Cc3ccccc3)ccc2O[C@@H](C)CCCCO[C@H]1CN(C)Cc1ccccc1 | -59 | 0 | 0 | / | / | / | / | /
CCC(=O)N1C[C@H]2[C@@H](c3ccccc31)[C@@H](CO)N2Cc1ccccc1OC | -71 | / | 2 | ? | 105* | 11 | 22 | 13
C[C@@H]1CN([C@@H](C)CO)C(=O)c2cc(NC(=O)C3CC3)ccc2O[C@@H]1CN(C)Cc1ccc(C(=O)Nc2ccccc2N)cc1 | -18 | 0 | -1 | 59 | / | / | / | /
Cc1ccccc1S(=O)(=O)N1CCCCN2[C@H](CO)[C@@H](c3ccc(-c4cccc(F)c4)cc3)[C@H]2C1 | -40 | / | -1 | 106* | 104* | 59 | 18 | 76*
COc1ccc(NC(=O)Nc2ccc3c(c2)C(=O)N([C@H](C)CO)C[C@H](C)[C@H](CN(C)S(=O)(=O)c2ccc(Cl)cc2)O3)cc1 | 13 | 0 | 0 | 30 | / | / | / | /
COCCNS(=O)(=O)c1cc(OC)c(Cl)cc1OC | / | 0 | / | / | / | / | / | /
COCC#Cc1ccc([C@@H]2[C@H](CO)N3CCCCN(S(=O)(=O)c4ccccc4C)C[C@@H]23)cc1 | -62 | / | -1 | 27 | / | / | / | /
C[C@@H]1CN([C@@H](C)CO)C(=O)Cc2cc(NS(=O)(=O)c3ccc(Cl)cc3)ccc2O[C@H]1CN(C)Cc1ccc2c(c1)OCO2 | -13 | 0 | 1 | 78 | / | / | / | /
SMILES | Pf Dd2 growth | IDH1 R132H inh | GASC1 inh | T cruzi growth-1 | T cruzi growth-2 | T cruzi growth-3 | NIH3T3 tox | NIH3T3 tox 2
CC(C)CC#Cc1cnc2c(c1)C(=O)N([C@H](C)CO)C[C@@H](C)[C@@H](CN(C)S(=O)(=O)c1ccccc1)O2 | -23 | 1 | 1 | 83 | / | / | / | /
OC[C@@H]1[C@H](c2ccc(C#CC3CCCC3)cc2)[C@H]2CN(CCC(F)(F)F)CCCCN12 | ? | / | 0 | 101* | 89 | 109* | 58* | 105*
O=C(c1ccc(F)cc1)N1CC[C@H]2[C@H](CO)Nc3ccc(C#Cc4ccccc4F)cc3[C@H]21 | -69 | / | 0 | / | / | / | / | /
C[C@@H]1CCCCO[C@H](CN(C)S(=O)(=O)c2ccc(Cl)cc2)[C@H](C)CN([C@H](C)CO)C(=O)c2cc(NC(=O)CCC(F)(F)F)ccc2O1 | -42 | / | 0 | 99* | 106* | 34 | 14 | 30*
C[C@H]1CN([C@@H](C)CO)S(=O)(=O)c2ccc(C#Cc3cccc(F)c3)cc2O[C@@H]1CN(C)S(=O)(=O)c1ccccc1F | -69 | 0 | 0 | 104* | 104* | 103* | 23 | 60*
C[C@H](CO)N1C[C@H](C)[C@H](CN(C)CC2CC2)Oc2ccc(NC(=O)Nc3ccc(C(F)(F)F)cc3)cc2CC1=O | -76 | / | -1 | 29 | / | / | / | /
N#Cc1cccc(-c2ccc3c(c2)[C@H]2[C@H](CCN2S(=O)(=O)c2cccc(F)c2)[C@H](CO)N3)c1 | 42 | / | -6 | 103* | 99* | 27 | 10 | ?
C[C@@H]1CN([C@@H](C)CO)C(=O)c2cc(C3=CCCC3)cnc2O[C@@H]1CN(C)Cc1ccccc1 | -26 | -1 | -1 | ? | ? | 36 | -11 | 17
O=S(=O)(c1cccs1)N1CCCCN2[C@H](CO)[C@H](c3ccc(-c4ccccc4)cc3)[C@H]2C1 | -1 | / | -1 | 88 | / | / | / | /
O=C(C1CC1)N1CCCCN2[C@@H](CO)[C@@H](c3ccc(C#CC4CCCC4)cc3)[C@@H]2C1 | -15 | / | 0 | 45 | / | / | / | /
CCCNC(=O)N1[C@H](CO)[C@H](c2ccc(C3=CCCCC3)cc2)[C@@H]1C#N | 0 | 0 | 2 | 56 | / | / | / | /
